Measured values reported in ChEMBL document CHEMBL4130485, “Inhibitors of Yellow Fever Virus replication based on 1,3,5-triphenyl-4,5-dihydropyrazole scaffold: Design, synthesis and antiviral evaluation” (Eur J Med Chem, 2017).
Activity calls are given as the source filed them. The calls are words filed in the database; no cut-off is given here.

Legend:
[1] = tested on: Human alphaherpesvirus 1; assay: Antiviral activity against Human herpesvirus 1 KOS ATCC VR 1493 infected in African green monkey Vero 76 cells assessed as protection against virus-induced cytopathic effect after 3 days by crystal violet staining-based plaque reduction assay; type: functional, organism-based; conditions: Human alphaherpesvirus 1, KOS, Vero 76, 72 h
[2] = tested on: Yellow fever virus; assay: Potency index, ratio of azauridine EC50 to compound EC50 for Yellow fever virus 17D vaccine (Stamaril Pasteur J07B01); type: functional
[3] = tested on: Human orthopneumovirus; assay: Antiviral activity against Human respiratory syncytial virus A2 ATCC VR 1540 infected in African green monkey Vero 76 cells assessed as protection against virus-induced cytopathic effect after 5 days by crystal violet staining-based plaque reduction assay; type: functional, organism-based; conditions: ATCC VR 1540, Vero 76, 120 h
[4] = Cytotoxicity against golden hamster BHK21 cells assessed as decrease in cell viability after 72 hrs by MTT assay; type: cell-based, Mesocricetus auratus, BHK-21
How it was run: (§1)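 Uninfected MDBK (6×10^5 cells/mL, 10% horse serum) or BHK (1×10^6 cells/mL, 10% FBS) cells in MEM-Earle with serial compound dilutions at 37 °C, 5% CO2, run in parallel with the antiviral assays. Viability read by MTT after 72 h. CC50 by linear regression; mean of three determinations.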

[5] = tested on: Vaccinia virus; assay: Antiviral activity against Vaccinia virus Lister ATCC VR 1549 infected in African green monkey Vero 76 cells assessed as protection against virus-induced cytopathic effect after 3 days by crystal violet staining-based plaque reduction assay; type: functional, organism-based; conditions: Orthopoxvirus vaccinia, ATCC VR 1549, Vero 76, 72 h
[6] = tested on: Yellow fever virus; assay: (§2) Antiviral activity against Yellow fever virus 17D vaccine (Stamaril Pasteur J07B01) infected in golden hamster BHK21 cells assessed as protection against virus-induced cytopathic effect at 20 uM pretreated for 2 hrs followed by viral infection and measured after 24 to 36 hrs post infection by MTT assay; type: functional, organism-based
How it was run: (§3)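 Confluent BHK-21 monolayers inoculated at room temperature with YFV 17-D at 1 PFU/cell, adsorbed 60 min and washed. Compound at 20 µM (test) or 90 µM (6-azauridine reference) added 2 h before infection, during the 2 h infection, or in 2-h windows from 0 to 10 h p.i. Wells washed, refed until 10 h, CPE scored at 24–36 h p.i. Cells frozen and titred by plaque assay.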

[7] = tested on: Human immunodeficiency virus 1; assay: Antiviral activity against HIV1 3B infected in human MT4 cells assessed as protection against virus-induced cytopathic effect after 4 days by MTT assay; type: functional, organism-based; conditions: Human immunodeficiency virus 1, 3B, MT4, 96 h
How it was run: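 MT-4 cells (1×10^4/well) in RPMI with serial compound dilutions, infected with 100 CCID50 HIV-1 (m.o.i. 0.01). Viability read by MTT after 4 days at 37 °C. EC50 for 50% protection from cytopathicity obtained by linear regression versus untreated controls; mean of three determinations.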

[8] = tested on: Enterovirus C; assay: Antiviral activity against Enterovirus C Sabin […] infected in African green monkey Vero 76 cells assessed as protection against virus-induced cytopathic effect after 2 days by crystal violet staining-based plaque reduction assay; type: functional, organism-based; conditions: Vero 76, 48 h
[9] = tested on: Yellow fever virus; assay: Antiviral activity against Yellow fever virus 17D vaccine (Stamaril Pasteur J07B01) infected in golden hamster BHK21 cells assessed as protection against virus-induced cytopathic effect after 3 to 4 days by MTT assay; type: functional, organism-based; conditions: BHK-21
How it was run: (§4)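 BHK-21 cells (MDBK for BVDV) seeded at 5×10^4 (BHK) or 3×10^4 (MDBK) cells/well and grown overnight to confluence. Infected at m.o.i. 0.01 in maintenance MEM-Earle with 0.5% inactivated FBS. Serial compound dilutions added 2 h later (final 100, 20, 4, 0.8 µM; DMSO ≤0.1%). Viability read by MTT after 3–4 days at 37 °C. EC50 obtained by linear regression against untreated controls; mean of three determinations.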

[10] = tested on: Mammalian orthoreovirus 1; assay: Antiviral activity against Reovirus 1 infected in golden hamster BHK21 cells assessed as protection against virus-induced cytopathic effect after 3 to 4 days by MTT assay; type: functional, organism-based; conditions: Mammalian orthoreovirus 1, BHK-21; how it was run: as §4
[11] = Cytotoxicity against African green monkey Vero 76 cells assessed as decrease in cell viability after 48 to 96 hrs by MTT assay; type: cell-based; conditions: chlorocebus sabaeus
How it was run: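 Vero 76 cells seeded at 5×10^5 cells/mL in D-MEM with 10% FBS and incubated with serial compound dilutions at 37 °C, 5% CO2. Viability read by MTT after 48–96 h. CC50 by linear regression versus untreated controls.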

[12] = tested on: Yellow fever virus; conditions: Yellow fever virus 17D; vaccine (Stamaril Pasteur J07B01); at 20 µM
[13] = Selectivity index, ratio of CC50 for golden hamster BHK21 cells to EC50 for Yellow fever virus 17D; type: toxicity; conditions: read-out: Ratio CC50/EC50
How it was run: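 Selectivity index calculated as BHK-21 CC50 divided by YFV EC50, both from MTT assays.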

[14] = tested on: dengue virus type 2; assay: Antiviral activity against Dengue virus type 2 clinical isolate infected in golden hamster BHK21 cells assessed as protection against virus-induced cytopathic effect after 3 to 4 days by MTT assay; type: functional, organism-based; conditions: BHK-21; how it was run: as §4
[15] = tested on: West Nile virus; assay: Antiviral activity against West Nile virus clinical isolate infected in golden hamster BHK21 cells assessed as protection against virus-induced cytopathic effect after 3 to 4 days by MTT assay; type: functional, organism-based; conditions: BHK-21; how it was run: as §4
[16] = tested on: Vesicular stomatitis Indiana virus; assay: Antiviral activity against Vesicular stomatitis virus Indiana ATCC VR 158 infected in African green monkey Vero 76 cells assessed as protection against virus-induced cytopathic effect after 2 days by crystal violet staining-based plaque reduction assay; type: functional, organism-based; conditions: ATCC VR 158, Vero 76, 48 h
[17] = tested on: Bovine viral diarrhea virus 1; assay: Antiviral activity against Bovine viral diarrhea virus NADL ATCC VR 534 infected in bovine MDBK cells assessed as protection against virus-induced cytopathic effect after 3 to 4 days by MTT assay; type: functional, organism-based, Bovine viral diarrhea virus 1-NADL; conditions: Bovine viral diarrhea virus isolates and strains, ATCC VR 534, MDBK; how it was run: as §4
[18] = Antiviral activity against Human enterovirus B Faulkner ATCC VR 185 infected in African green monkey Vero 76 cells assessed as protection against virus-induced cytopathic effect after 3 days by crystal violet staining-based plaque reduction assay; type: functional, cell-based; conditions: Faulkner ATCC VR 185, Vero 76, 72 h
[19] = Cytotoxicity against bovine MDBK cells assessed as decrease in cell viability after 72 hrs by MTT assay; type: cell-based, Bos taurus; conditions: cattle; how it was run: as §1
[20] = Cytotoxicity against human MT4 cells assessed as decrease in cell viability after 96 hrs by MTT assay; type: cell-based
How it was run: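 Exponentially growing MT-4 cells seeded at 1×10^5 cells/mL in RPMI-1640 with 10% FBS and incubated with serial compound dilutions at 37 °C, 5% CO2. Viability read by MTT after 96 h. CC50 by linear regression versus untreated controls.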

[21] = Selectivity index, ratio of CC50 for bovine MDBK cells to EC50 for Bovine viral diarrhea virus NADL ATCC VR 534; type: toxicity; conditions: cattle, read-out: Ratio CC50/EC50
How it was run: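 Selectivity index calculated as MDBK CC50 divided by BVDV EC50, both by MTT.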

[22] = Cytotoxicity against African green monkey Vero 76 cells assessed as decrease in cell viability after 5 days by MTT assay; type: cell-based; conditions: chlorocebus sabaeus
[23] = Selectivity index, ratio of CC50 for African green monkey Vero 76 cells to EC50 for Human coxsackievirus B5 Faulkner; type: toxicity; conditions: read-out: Ratio CC50/EC50
How it was run: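 Selectivity index calculated as Vero 76 CC50 (MTT) divided by CVB-5 plaque-reduction EC50.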

[24] = tested on: Yellow fever virus; assay: as §2, with “90” for “20”; type: functional, organism-based; how it was run: as §3

Row | Compound | EC50 [1] [µM] | Ratio EC50 [2] | EC50 [3] [µM] | CC50 at 72 h [4] [µM] | EC50 [5] [µM] | EC50 [7] [µM] | EC50 [8] [µM] | EC50 [9] [µM] | EC50 [10] [µM] | CC50 [11] [µM] | selectivity ratio [13] | EC50 [14] [µM] | EC50 [15] [µM] | EC50 [16] [µM] | EC50 [17] [µM] | EC50 [18] [µM] | CC50 at 72 h [19] [µM] | CC50 at 96 h [20] [µM] | selectivity ratio [21] | CC50 at 120 h [22] [µM] | also measured
1 | NS(=O)(=O)c1ccc(N2N=C(c3ccc(OCc4ccccc4)cc3)CC2c2ccccc2)cc1 (stereo unspecified) | > 100 | 10 | > 100 | 80 to 84 | > 100 | > 100 | > 100 | 2.2 | > 84 | > 100 | 36.4 | > 80 | > 80 | > 100 | > 72 | > 100 | 72 | > 100 |  |  | inhibition [6]: Active; inhibition [12]: Active
2 | NS(=O)(=O)c1ccc(N2N=C(c3ccc(OCc4ccccc4)cc3)CC2c2ccccc2F)cc1 (stereo unspecified) | > 100 | 10 | > 100 | 90 to 92 | > 100 | > 39 | > 100 | 1.8 | > 92 | > 100 | 50 | > 90 | > 90 | > 100 | 52 | > 100 | > 100 | 39 | > 1.9 |  | inhibition [6]: Active; inhibition [12]: Active
3 | Cc1ccc(C2CC(c3ccc(Oc4ccccc4)cc3)=NN2c2ccc(S(N)(=O)=O)cc2)cc1 (stereo unspecified) | > 86 | 10 | > 20 | 8 to 9 | > 86 | > 7.2 | > 86 | 1.8 | > 8 | 86 | 5 | > 9 | > 9 | > 86 | > 21 | > 86 | 21 | 7.2 |  | 20 | 
4 | NS(=O)(=O)c1ccc(N2N=C(c3ccc(OCc4ccccc4)cc3)CC2c2cccc(F)c2)cc1 (stereo unspecified) | > 90 | 10 | > 25 | 9 to 11 | > 90 | > 65 | > 90 | 2 | > 9 | 90 | 5.5 | > 11 | > 11 | > 90 | 10 | 8.5 | 15 | 65 | 1.5 | 25 | selectivity ratio [23]: 10.6
5 | Cc1ccc(C2CC(c3ccc(OCc4ccccc4)cc3)=NN2c2ccc(S(N)(=O)=O)cc2)cc1 (stereo unspecified) | > 100 | 10 | > 100 | 32 to 36 | > 100 | > 35 | > 100 | 1.8 | > 32 | 100 | 20 | > 36 | > 36 | > 100 | 2.5 | 13 | 80 | 35 | 32 |  | selectivity ratio [23]: 7.7
6 | Cc1ccccc1C1CC(c2ccc(Oc3ccccc3)cc2)=NN1c1ccc(S(N)(=O)=O)cc1 (stereo unspecified) | > 90 | 10 | > 14 | 7 to 8 | > 90 | 13 | > 90 | 2.2 | > 7 | 90 | 3.6 | > 8 | > 8 | > 90 | > 16 | > 90 | 16 | 36 |  | 14 | 
7 | O=c1cnn([C@@H]2O[C@H](CO)[C@@H](O)[C@H]2O)c(=O)[nH]1 [6-AZAURIDINE] |  |  | 40 | > 100 |  |  |  | 20 | 18 | 16 | > 5 |  |  |  |  |  |  |  |  |  | Activity [24]: Active
8 | Cc1cccc(C2CC(c3ccc(Oc4ccccc4)cc3)=NN2c2ccc(S(N)(=O)=O)cc2)c1 (stereo unspecified) | > 81 | 10 | > 14 | 8 to 9 | > 81 | > 35 | > 81 | 1.8 | > 8 | 81 | 5 | > 9 | > 9 | > 81 | > 6 | > 81 | 6 | 35 |  | 14 | 
9 | NS(=O)(=O)c1ccc(N2N=C(c3ccc(Oc4ccccc4)cc3)CC2c2ccccc2)cc1 (stereo unspecified) | > 85 | 10 | > 35 | 11 to 13 | > 85 | 13 | > 85 | 2.1 | > 11 | 85 | 6.2 | > 13 | > 13 | > 85 | > 5 | 3.5 | 5 | 42 |  | 35 | selectivity ratio [23]: 24.3
